Data reported in ChEMBL document CHEMBL5344432, “Identification of a Dual Autophagy and REV-ERB Inhibitor with in Vivo Anticancer Efficacy” (J Med Chem, 2024).
The source made the active and inactive calls. The calls are words filed in the database; no cut-off is given here.

Assays:
HCT-116 = assay: Cytotoxicity against human HCT-116 cells; assay type: functional
Outline: (§1)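 Human cancer lines (A375, MDA-MB-231, OMM-1, UPMM-2, CAPAN-2, HepG2, HT-29, HCT116) treated up to 30 μM. CC50 derived from concentration–response viability plots. Mean ± SEM, n ≥ 6. Two-tailed unpaired t test used between compounds.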

A-375 [1] = assay: Antitumor activity against human A-375 cells xenografted in NMRI-Foxn1nu mouse assessed as tumor growth inhibition at 30 mg/kg, ip administered as 3 days on and 2 days off schedule and measured after 15 days; assay type: functional; conditions: A-375, 360 h, time 15 day, read-out: TGI
Outline: (§2)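 Female NMRI-Foxn1nu mice with subcutaneous A375 flank tumors, grouped by matched tumor volume. Dosing: 30 mg/kg ip or saline, 3 days daily then 2 days off. Tumors measured by digital caliper until day 15. Excised tumors then sized as (W × D × L)/2 and weighed. n = 8; Mann–Whitney two-tailed test for the excised endpoints.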

[2] = Aqueous kinetic solubility of the compound in PBS at pH 7.4 at 250 uM incubated for 24 hrs by UPLC/MS analysis; assay type: physicochemical; conditions: read-out: Kinetic_solubility
Outline: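 Kinetic solubility measured in phosphate-buffered saline, pH 7.4. Mean of at least two independent experiments, each run in two technical replicates.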

[3] = Toxicity in NMRI-Foxn1nu mouse xenografted with human A-375 cells assessed as reduction in body weight at 30 mg/kg, ip administered as 3 days on and 2 days off schedule and measured after 15 days; assay type: organism-based; conditions: in vivo, 360 h, time 15 day
Outline: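 A375 xenograft-bearing female NMRI-Foxn1nu mice received 30 mg/kg ip or saline on a 3-days-on/2-days-off schedule. Body weight recorded daily to day 15, expressed relative to weight on the day before treatment (set to 100%). n = 8.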

A375 (human) = assay: Inhibition of autophagy in human A375 cells expressing EGFP-LC3B assessed as increase in SQSTM1 protein level at 2.5 uM after 24 hrs by immunoblotting analysis
[4] = Metabolic stability in human liver microsomes assessed as half life preincubated for 15 mins followed by NADPH addition and measured after 1 to 2 hrs by LC-MS/MS analysis; assay type: ADME, Microsome; conditions: liver microsomes, time 75-135 min
Outline: (§3)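 Microsomal stability assessed in mouse, human, rat or dog liver microsomes with NADPH cofactor. Half-life and percent parent remaining at 60 and 120 min reported. Mean of at least two independent experiments, each in two technical replicates.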

[5] = Volume of distribution in CD1 mouse at 10 mg/kg, ip measured upto 24 hrs; assay type: ADME, organism-based; conditions: in vivo
Outline: (§4)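 Female CD1 mice given a single 10 mg/kg ip dose. Plasma concentration–time profile analyzed by noncompartmental analysis for half-life and volume of distribution. A two-compartment model was also fitted.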

[6] = Cmax in CD1 mouse at 10 mg/kg, ip measured upto 24 hrs; assay type: ADME, organism-based; parameters: dose 10 mg/kg, time < 24 hrs, route ip; conditions: in vivo; outline: as §4
BT-474 [7] = assay: Cytotoxicity against human BT-474 cells; assay type: functional
Outline: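 BT-474 breast cancer cells and nontumorigenic HMECs treated 48 h with concentrations up to 30 μM. CC50 derived from concentration–response viability plots. Values >30 μM assigned when viability fell by less than 50% of vehicle at 30 μM. Mean ± SEM, n ≥ 3.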

[8] = Tolerability in CD1 mouse assessed as change in body weight at 69 micromol/kg, ip administered as 3 days on and 2 days off schedule and measured after 15 days; assay type: toxicity, organism-based; conditions: in vivo, 360 h, dose 69 µmol/kg, time 15 day
Outline: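 Female CD1 mice given 69 μmol/kg (31 mg/kg) ip, 3 days daily then 2 days off, or saline. Body weight, food intake and water intake monitored daily for 15 days. Weight expressed relative to the day before treatment (100%). Mean ± SEM, n = 3.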

[9] = Cytotoxicity against human OMM-1 cells; assay type: functional; outline: as §1
[10] = Tolerability in CD1 mouse assessed as appearance of arched backs at 138 micromol/kg, ip; assay type: toxicity; conditions: in vivo, dose 138 µmol/kg
Outline: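 Female CD1 mice given daily ip injections at 138 μmol/kg (62 mg/kg). Animals observed for arched backs and lethargy.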

BT-474 [11] = assay: Induction of apoptosis in human BT-474 cells assessed as increase in caspase activity after 24 hrs; assay type: functional, cell-based; conditions: dose 2.5-10 µM
Outline: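 BT-474 cells treated at a range of concentrations. Apoptosis read out as caspase activity and as cleaved PARP protein by immunoblot.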

[12] = Metabolic stability in human liver microsomes assessed as parent compound remaining preincubated for 15 mins followed by NADPH addition and measured after 2 hrs by LC-MS/MS analysis; assay type: ADME, Microsome; conditions: time 135 min, read-out: Stability; outline: as §3
A-375 [13] = assay: Antitumor activity against human A-375 cells xenografted in NMRI-Foxn1nu mouse assessed as reduction in tumor volume at 30 mg/kg, ip administered as 3 days on and 2 days off schedule and measured after 15 days; assay type: functional; parameters: scale not given: the % may be the effect or the level left; conditions: time 15 day; outline: as §2
HEK293 = assay: Inhibition of REV-ERBbeta (unknown origin) transcription expressed in HEK293 cells harboring mutated RevRE incubated for 24 hrs by gaussia luciferase based assay; assay type: cell-based; conditions: Homo sapiens
Outline: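 HEK-293 cells cotransfected with REV-ERBβ and a luciferase reporter bearing a mutated RevRE that REV-ERB cannot bind. Luciferase activity expressed as fold over DMSO vehicle. Mean ± SEM, n = 6.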

[14] = Metabolic stability in mouse liver microsomes assessed as parent compound remaining preincubated for 15 mins followed by NADPH addition and measured after 1 hr by LC-MS/MS analysis; assay type: ADME, Microsome; conditions: time 75 min, read-out: Stability; outline: as §3
HepG2 = assay: Cytotoxicity against human HepG2 cells; assay type: functional; outline: as §1
[15] = Metabolic stability in rat liver microsomes assessed as parent compound remaining preincubated for 15 mins followed by NADPH addition and measured after 1 to 2 hrs by LC-MS/MS analysis; assay type: ADME, Microsome; conditions: time 75-135 min; outline: as §3
BT-474 [16] = assay: Inhibition of REV-ERBbeta in REV-ERBbeta knockout human BT-474 cells assessed as induction of BMAL1 expression at 5 uM after 24 hrs by qRT-PCR analysis; assay type: cell-based
[17] = Tolerability in CD1 mouse assessed as reduction in body weight at 138 micromol/kg, ip administered every other day for 8 days; assay type: toxicity, organism-based; conditions: in vivo, 192 h, dose 138 µmol/kg, time 8 day
Outline: (§5)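 Body weight tracked in female CD1 mice under three regimens: 138 μmol/kg (62 mg/kg) ip daily, assessed after 2 days; 138 μmol/kg every other day over 8 days; 69 μmol/kg (31 mg/kg) daily over 8 days.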

[18] = Metabolic stability in human liver microsomes assessed as parent compound remaining preincubated for 15 mins followed by UDPGA addition and measured after 2 hrs by LC-MS/MS analysis; assay type: ADME, Microsome; conditions: time 135 min, read-out: Stability
Outline: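 Mouse and human liver microsomes incubated with UDPGA cofactor. Half-life and percent parent remaining at 120 min reported. Mean of at least two independent experiments, each in two technical replicates.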

[19] = Tolerability in CD1 mouse assessed as reduction in body weight at 138 micromol/kg, ip measured after 2 days; assay type: toxicity, organism-based; conditions: in vivo, 48 h, dose 138 µmol/kg, time 2 day; outline: as §5

Fc1ccc(C2(NCc3ccc(F)c(CC4CCNCC4)c3)CCCC2)cc1
CC50 (HCT-116): 4560 nM | inhibition in vivo at 30 mg/kg (A-375 [1]): 55% | solubility kinetic at 24 h, 250 µM [2]: > 250 µM | Activity [3]: Non-Toxic | inhibition (A375 (human)): Active | half-life [4]: > 2 h | Vd [5]: 106.07 L/kg | Cmax [6]: 280.23 ng/mL | CC50 (BT-474 [7]): 2310 nM | Activity [8]: Non-Toxic | CC50 [9]: 1140 nM | Activity [10]: Non-Toxic | Activity (BT-474 [11]): Dose-Dependent Effect | remaining at 2 h [12]: 68% | Activity (A-375 [13]): 60% | inhibition (HEK293): inactive | remaining at 1 h [14]: 84% | CC50 (HepG2): 1490 nM | Stability [15]: 98% | inhibition (BT-474 [16]): inactive | Activity [17]: Toxic | remaining at 2 h [18]: 95% | Activity [19]: Toxic
